Results published in ChEMBL document CHEMBL1146349, “Endomorphin-1 analogs with enhanced metabolic stability and systemic analgesic activity: design, synthesis, and pharmacological characterization” (Bioorg Med Chem, 2007).
Activity calls are given as the source filed them.

Key:
[1] = molecular target: Delta-type opioid receptor (Rattus norvegicus, UniProt P33533); assay: Binding affinity to delta opioid receptor in rat brain synaptosome membrane by radioligand binding assay; type: cell membranes
Sequence of Delta-type opioid receptor (Rattus norvegicus, UniProt P33533) (P33533 whole entry): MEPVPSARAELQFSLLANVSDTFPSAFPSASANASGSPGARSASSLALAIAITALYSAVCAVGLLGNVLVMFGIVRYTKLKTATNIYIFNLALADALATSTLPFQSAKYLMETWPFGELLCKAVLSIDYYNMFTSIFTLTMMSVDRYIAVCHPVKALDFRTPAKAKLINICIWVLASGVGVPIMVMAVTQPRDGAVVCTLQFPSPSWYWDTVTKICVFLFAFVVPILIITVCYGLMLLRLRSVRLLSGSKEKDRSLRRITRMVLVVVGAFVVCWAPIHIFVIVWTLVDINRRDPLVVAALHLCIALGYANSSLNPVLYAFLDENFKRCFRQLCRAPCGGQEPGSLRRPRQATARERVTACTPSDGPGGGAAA
Procedure, shortened: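 Displacement of [3H]Tyr-c[D-Pen-Gly-Phe-D-Pen]-OH 1 nM, 3 h incubation, rat brain synaptosomal membranes (300–500 µg/mL protein), 50 mM Tris–HCl pH 7.4; 10 µM naloxone defines nonspecific binding; duplicate assays, at least three repeats.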

[2] = molecular target: Delta-type opioid receptor (Mus musculus, UniProt P32300); assay: Agonist activity at delta opioid receptor in mouse vas deferens assessed as inhibition of electrically-induced twitches; type: functional, tissue-based
Sequence of Delta-type opioid receptor (Mus musculus, UniProt P32300) (P32300 whole entry): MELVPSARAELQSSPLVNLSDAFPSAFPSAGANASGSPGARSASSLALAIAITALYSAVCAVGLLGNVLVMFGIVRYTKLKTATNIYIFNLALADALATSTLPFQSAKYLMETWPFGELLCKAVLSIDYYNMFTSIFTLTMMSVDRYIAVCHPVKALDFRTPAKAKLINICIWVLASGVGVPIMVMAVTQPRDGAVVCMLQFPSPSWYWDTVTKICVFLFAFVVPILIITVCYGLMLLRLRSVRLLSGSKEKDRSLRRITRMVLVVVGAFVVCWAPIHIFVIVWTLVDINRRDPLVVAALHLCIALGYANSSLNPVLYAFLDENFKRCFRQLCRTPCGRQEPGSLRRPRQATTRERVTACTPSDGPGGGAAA
Procedure, shortened: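 MVD: paired rectangular pulses (1-ms width, 100-ms apart, 9 V/cm, supramaximal) every 10 s; isometric twitch recording; dose–response curves, IC50 read graphically; mean of five to eight measurements.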

[3] = Half life in mouse serum; type: ADME, cell-free
Procedure, shortened: (§1)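 Peptides at 500 µM final in 15% mouse brain homogenate (washed) or 100% mouse serum, 2.3 mg/mL protein, 50 mM Tris pH 7.4, 37 °C; sampled 0–300 min in triplicate; stopped with acetonitrile, acidified, centrifuged, remaining peptide by RP-HPLC.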

Mu-type opioid receptor [4] = molecular target: Mu-type opioid receptor (Rattus norvegicus, UniProt P33535); assay: Binding affinity to mu opioid receptor in rat brain synaptosome membrane by radioligand binding assay; type: cell membranes
Sequence of Mu-type opioid receptor (Rattus norvegicus, UniProt P33535) (P33535 whole entry): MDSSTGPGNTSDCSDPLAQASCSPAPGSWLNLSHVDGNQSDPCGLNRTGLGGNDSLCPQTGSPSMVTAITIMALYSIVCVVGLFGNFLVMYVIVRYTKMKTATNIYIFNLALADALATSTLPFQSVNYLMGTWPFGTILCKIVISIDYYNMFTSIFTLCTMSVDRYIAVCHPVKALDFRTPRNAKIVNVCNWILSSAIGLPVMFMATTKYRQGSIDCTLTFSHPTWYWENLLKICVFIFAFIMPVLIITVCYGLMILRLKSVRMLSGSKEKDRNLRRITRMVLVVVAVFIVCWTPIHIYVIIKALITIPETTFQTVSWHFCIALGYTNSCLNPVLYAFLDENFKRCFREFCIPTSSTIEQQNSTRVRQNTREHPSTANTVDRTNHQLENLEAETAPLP
Procedure, shortened: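 Competition vs [3H]Tyr-D-Ala-Gly-MePhe-Gly-ol (DAMGO-type mu ligand) 0.5 nM, 1 h, on rat brain synaptosomal membranes (300–500 µg/mL protein) in 50 mM Tris–HCl pH 7.4; nonspecific binding with 10 µM naloxone; duplicates, repeated at least three times.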

Mu-type opioid receptor [5] = molecular target: Mu-type opioid receptor (Cavia porcellus, UniProt P97266); assay: Agonist activity at mu opioid receptor in guinea pig ileum assessed as inhibition of electrically-induced twitches; type: functional, tissue-based
Sequence of Mu-type opioid receptor (Cavia porcellus, UniProt P97266) (P97266 whole entry): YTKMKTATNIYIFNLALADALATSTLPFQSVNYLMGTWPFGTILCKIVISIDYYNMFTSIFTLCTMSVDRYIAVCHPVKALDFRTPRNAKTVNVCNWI
Procedure, shortened: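 GPI: twitches evoked at 0.1 Hz, 50 V, 0.5-ms pulse width; isometric recording; dose–response curves with IC50 derived graphically; arithmetic mean of five to eight measurements.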

[6] = Half life in mouse brain; type: ADME, tissue-based; procedure, shortened: as §1
[7] = Protein binding to BSA; type: ADME, Bos taurus; conditions: cattle, isolated protein
Procedure, shortened: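 Peptides in mammalian Ringer's solution with 10 g/L BSA and 3.9% dextran, pH 7.4, 37 °C; ultrafiltration (30 kDa cut-off, 2000g, 10 min); total and free peptide by RP-HPLC; % bound = (T−F)/T×100; triplicate.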

[8] = Distribution coefficient, log D in octanol and […] at pH 7.4; type: physicochemical
Procedure, shortened: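 Shake-flask: 50 µg peptide in pre-equilibrated 0.05 M Hepes/0.1 M NaCl pH 7.4 with octanol, vortexed 2 min, centrifuged; both phases quantified by RP-HPLC; D = octanol/buffer ratio; triplicate.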

Mus musculus = assay: Antinociceptive activity in mouse at 30 mg/kg, sc by tail flick test; type: functional, organism-based; set-up: dose 30 mg/kg
Procedure, shortened: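 Mice given 30 mg/kg sc (100 µL); 50 °C warm-water tail-flick, baseline responders under 5 s kept, 10 s cut-off; latencies at 5–60 min post-dose; %MPE = 100·(TL−CL)/(10−CL); saline control; six to eight mice per group, mean with SEM.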

| Structure (SMILES) | Ki [1] [µM] | IC50 [2] [µM] | half-life [3] [h] | Ki (Mu-type opioid receptor [4]) [µM] | IC50 (Mu-type opioid receptor [5]) [µM] | half-life [6] [h] | Activity [7] [%] | logD [8] | Activity (Mus musculus) |
| --- | --- | --- | --- | --- | --- | --- | --- | --- | --- |
| COc1ccc(C[C@H](N=C(N)N)C(=O)N2CCC[C@@H]2C(=O)NCC(=O)N[C@@H](Cc2c[nH]c3ccccc23)C(=O)N[C@@H](Cc2ccccc2)C(N)=O)cc1 | > 10 | > 10 | 2.75 | 1.06 | > 1 | 7.45 | 45.15 | 0.78 | – |
| COc1ccc(C[C@H](N=C(N)N)C(=O)N2CCC[C@H]2C(=O)N[C@@H](Cc2c[nH]c3ccccc23)C(=O)N[C@@H](Cc2ccc(Cl)cc2)C(N)=O)cc1 | 1.37 | 1.29 | 0.803 | 0.538 | 0.845 | 3.17 | 65.57 | 1.33 | – |
| COc1ccc(C[C@H](N=C(N)N)C(=O)N2CCC[C@H]2C(=O)N[C@@H](Cc2c[nH]c3ccccc23)C(=O)N[C@@H](Cc2ccccc2)C(N)=O)cc1 | 4.79 | 1.34 | 0.522 | 0.792 | 0.988 | 4.3 | 40.58 | 0.21 | – |
| COc1ccc(C[C@H](NC(=N)N)C(=O)N2CCC[C@@H]2C(=O)NCC(=O)N[C@@H](Cc2c[nH]c3ccccc23)C(=O)N[C@@H](Cc2ccc(Cl)cc2)C(N)=O)cc1 | 1.48 | > 10 | 3.6 | 0.919 | > 1 | 6.82 | 62.52 | 1.64 | Active |
